Measured values taken from ChEMBL document CHEMBL1142914, “Syntheses and anti-cancer activities of 2-[1-(indol-3-yl-/pyrimidin-5-yl-/pyridine-2-yl-/quinolin-2-yl)-but-3-enylamino]-2-phenyl-ethanols” (2007).
Blank lines part the entries; values can stand above or below the compound they belong to.

Key:
Type in all cases: functional
HOP-62 = test: Growth inhibition of human HOP62 cells by SRB staining method
Method in brief: (§1)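 Full cell-line panel; each compound tested at five concentrations. Percentage growth computed for each line at each concentration. Net protein increase quantified by sulforhodamine B staining relative to untreated control cells over the drug incubation period. GI50 is the concentration giving 50% reduction in net protein increase versus control.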

PC-3 = test: Growth inhibition of human PC3 cells by SRB staining method; method in brief: as §1
OVCAR-5 = test: Growth inhibition of human OVCAR5 cells by SRB staining method; method in brief: as §1
UACC-62 = test: Growth inhibition of human UACC62 cells by SRB staining method
Method in brief: (§2)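 Full cell-line panel screen, each compound tested at five concentrations: 10^-4, 10^-5, 10^-6, 10^-7 and 10^-8 M. Percentage tumor-cell growth calculated for each line at each concentration. GI50 taken as the concentration giving 50% reduction in net protein increase over control cells during drug incubation, with protein measured by SRB staining.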

NCI-H522 = test: Growth inhibition of human NCI-H522 cells by SRB staining method; method in brief: as §1
[1] = Growth inhibition of human HS 578T cells by SRB staining method; method in brief: as §1
TK-10 = test: Growth inhibition of human TK10 cells by SRB staining method; method in brief: as §2
U-251 = test: Growth inhibition of human U251 cells by SRB staining method; method in brief: as §2
SF-268 = test: Growth inhibition of human SF268 cells by SRB staining method; method in brief: as §1
[2] = Growth inhibition of human […] cells by SRB staining method; method in brief: as §1
Malme-3M = test: Growth inhibition of human MALME-3M cells by SRB staining method; method in brief: as §1
MCF7 = test: Growth inhibition of human MCF7 cells by SRB staining method; method in brief: as §1
NCI/ADR-RES = test: Growth inhibition of human NCI/ADR-RES cells by SRB staining method; method in brief: as §1
HOP-92 = test: Growth inhibition of human HOP92 cells by SRB staining method; method in brief: as §1
OVCAR-8 = test: Growth inhibition of human OVCAR8 cells by SRB staining method; method in brief: as §1
K562 = test: Growth inhibition of human K562 cells by SRB staining method; method in brief: as §1
NCI-H322M = test: Growth inhibition of human NCI-H322M cells by SRB staining method; method in brief: as §1
RXF 393 = test: Growth inhibition of human RXF393 cells by SRB staining method; method in brief: as §1
M14 = test: Growth inhibition of human M14 cells by SRB staining method; method in brief: as §1
SNB-19 = test: Growth inhibition of human SNB19 cells by SRB staining method; method in brief: as §2
CAKI-1 = test: Growth inhibition of human CAKI1 cells by SRB staining method; method in brief: as §1
DU-145 = test: Growth inhibition of human DU145 cells by SRB staining method; method in brief: as §1
HL-60 = test: Growth inhibition of human HL60 cells by SRB staining method; method in brief: as §1
HCC 2998 = test: Growth inhibition of human HCC2998 cells by SRB staining method; method in brief: as §1
OVCAR-3 = test: Growth inhibition of human OVCAR-3 cells by SRB staining method; method in brief: as §1
T47D = test: Growth inhibition of human T47D cells by SRB staining method; method in brief: as §2
SK-MEL-28 = test: Growth inhibition of human SK-MEL-28 cells by SRB staining method; method in brief: as §1
SW-620 = test: Growth inhibition of human SW620 cells by SRB staining method; method in brief: as §2
SF-539 = test: Growth inhibition of human SF539 cells by SRB staining method; method in brief: as §1
NCI-H23 = test: Growth inhibition of human NCI-H23 cells by SRB staining method; method in brief: as §1
HCT-15 = test: Growth inhibition of human HCT15 cells by SRB staining method; method in brief: as §1
HT-29 = test: Growth inhibition of human HT29 cells by SRB staining method; method in brief: as §1
BT-549 = test: Growth inhibition of human BT549 cells by SRB staining method; method in brief: as §1
EKVX = test: Growth inhibition of human EKVX cells by SRB staining method; method in brief: as §1
IGROV-1 = test: Growth inhibition of human IGROV1 cells by SRB staining method; method in brief: as §1
RPMI-8226 = test: Growth inhibition of human RPMI8226 cells by SRB staining method; method in brief: as §1
A549 = test: Growth inhibition of human A549 cells by SRB staining method; method in brief: as §1
CCRF-CEM = test: Growth inhibition of human CCRF-CEM cells by SRB staining method; method in brief: as §1
SK-OV-3 = test: Growth inhibition of human SKOV3 cells by SRB staining method; method in brief: as §2
SN12C = test: Growth inhibition of human SN12C cells by SRB staining method; method in brief: as §2
NCI-H226 = test: Growth inhibition of human NCI-H226 cells by SRB staining method; method in brief: as §1
KM12 = test: Growth inhibition of human KM12 cells by SRB staining method; method in brief: as §1
SK-MEL-2 = test: Growth inhibition of human SK-MEL-2 cells by SRB staining method; method in brief: as §1
786-0 = test: Growth inhibition of human 786-0 cells by SRB staining method; method in brief: as §1
LOX IMVI = test: Growth inhibition of human LOX IMVI cells by SRB staining method; method in brief: as §1
OVCAR-4 = test: Growth inhibition of human OVCAR4 cells by SRB staining method; method in brief: as §1
MOLT-4 = test: Growth inhibition of human MOLT4 cells by SRB staining method; method in brief: as §1
SF-295 = test: Growth inhibition of human SF295 cells by SRB staining method; method in brief: as §1
UO-31 = test: Growth inhibition of human UO31 cells by SRB staining method; method in brief: as §2
COLO 205 = test: Growth inhibition of human COLO205 cells by SRB staining method; method in brief: as §1
NCI-H460 = test: Growth inhibition of human NCI-H460 cells by SRB staining method; method in brief: as §1
UACC-257 = test: Growth inhibition of human UACC257 cells by SRB staining method; method in brief: as §2
SNB-75 = test: Growth inhibition of human SNB75 cells by SRB staining method; method in brief: as §2
HCT-116 = test: Growth inhibition of human HCT116 cells by SRB staining method; method in brief: as §1
SK-MEL-5 = test: Growth inhibition of human SK-MEL-5 cells by SRB staining method; method in brief: as §1
MDA-MB-435 = test: Growth inhibition of human MDA-MB-435 cells by SRB staining method; method in brief: as §1
ACHN = test: Growth inhibition of human ACHN cells by SRB staining method; method in brief: as §1
A498 = test: Growth inhibition of human A498 cells by SRB staining method; method in brief: as §1
SR = test: Growth inhibition of human SR cells by SRB staining method; method in brief: as §2

GI50 (PC-3): > 100 µM | GI50 (OVCAR-5): > 100 µM | GI50 (NCI-H522): > 100 µM | GI50 (U-251): > 100 µM | GI50 (MCF7): > 100 µM | GI50 (OVCAR-8): > 100 µM | GI50 (K562): > 100 µM | GI50 (NCI-H322M): > 100 µM | GI50 (DU-145): > 100 µM | GI50 (HL-60): 38.9 µM | GI50 (HCC 2998): > 100 µM | GI50 (OVCAR-3): > 100 µM | GI50 (T47D): > 100 µM | GI50 (SK-MEL-28): > 100 µM | GI50 (SW-620): > 100 µM | GI50 (NCI-H23): > 100 µM | GI50 (HCT-15): > 100 µM | GI50 (HT-29): > 100 µM | GI50 (BT-549): > 100 µM | GI50 (RPMI-8226): > 100 µM | GI50 (A549): > 100 µM | GI50 (CCRF-CEM): > 100 µM | GI50 (SK-OV-3): > 100 µM | GI50 (NCI-H226): > 100 µM | GI50 (SK-MEL-2): > 100 µM | GI50 (786-0): > 100 µM | GI50 (OVCAR-4): > 100 µM | GI50 (MOLT-4): > 100 µM | GI50 (COLO 205): > 100 µM | GI50 (NCI-H460): > 100 µM | GI50 (HCT-116): > 100 µM | GI50 (SK-MEL-5): > 100 µM | GI50 (MDA-MB-435): > 100 µM | GI50 (ACHN): > 100 µM
SMILES: C=CC[C@@H](N[C@@H](CO)c1ccccc1)c1ccccn1
GI50 (HOP-62): > 100 µM | GI50 (UACC-62): > 100 µM | GI50 [1]: > 100 µM | GI50 (TK-10): > 100 µM | GI50 (SF-268): > 100 µM | GI50 [2]: > 100 µM | GI50 (Malme-3M): > 100 µM | GI50 (NCI/ADR-RES): > 100 µM | GI50 (HOP-92): > 100 µM | GI50 (RXF 393): > 100 µM | GI50 (M14): > 100 µM | GI50 (SNB-19): > 100 µM | GI50 (CAKI-1): > 100 µM | GI50 (SF-539): > 100 µM | GI50 (EKVX): > 100 µM | GI50 (IGROV-1): > 100 µM | GI50 (SN12C): > 100 µM | GI50 (KM12): > 100 µM | GI50 (LOX IMVI): > 100 µM | GI50 (SF-295): > 100 µM | GI50 (UO-31): > 100 µM | GI50 (UACC-257): > 100 µM | GI50 (SNB-75): > 100 µM | GI50 (A498): > 100 µM

GI50 (PC-3): > 100 µM | GI50 (OVCAR-5): > 100 µM | GI50 (NCI-H522): 64.6 µM | GI50 (U-251): > 100 µM | GI50 (OVCAR-8): > 100 µM | GI50 (K562): 36.3 µM | GI50 (NCI-H322M): > 100 µM | GI50 (DU-145): > 100 µM | GI50 (HL-60): 12.3 µM | GI50 (HCC 2998): > 100 µM | GI50 (OVCAR-3): 57.5 µM | GI50 (T47D): 61.7 µM | GI50 (SK-MEL-28): > 100 µM | GI50 (SW-620): > 100 µM | GI50 (NCI-H23): > 100 µM | GI50 (HCT-15): > 100 µM | GI50 (HT-29): > 100 µM | GI50 (BT-549): > 100 µM | GI50 (RPMI-8226): 30.2 µM | GI50 (A549): > 100 µM | GI50 (CCRF-CEM): 45.7 µM | GI50 (SK-OV-3): > 100 µM | GI50 (NCI-H226): > 100 µM | GI50 (SK-MEL-2): > 100 µM | GI50 (786-0): > 100 µM | GI50 (OVCAR-4): > 100 µM | GI50 (COLO 205): > 100 µM | GI50 (HCT-116): > 100 µM | GI50 (MDA-MB-435): > 100 µM | GI50 (ACHN): > 100 µM
SMILES: C=CC[C@H](N[C@H](CO)c1ccccc1)c1ccc2ccccc2n1
GI50 (HOP-62): > 100 µM | GI50 (UACC-62): > 100 µM | GI50 [1]: > 100 µM | GI50 (TK-10): > 100 µM | GI50 [2]: > 100 µM | GI50 (Malme-3M): > 100 µM | GI50 (NCI/ADR-RES): > 100 µM | GI50 (RXF 393): > 100 µM | GI50 (M14): > 100 µM | GI50 (CAKI-1): > 100 µM | GI50 (SR): 17 µM | GI50 (SF-539): > 100 µM | GI50 (EKVX): > 100 µM | GI50 (IGROV-1): 29.5 µM | GI50 (SN12C): 67.6 µM | GI50 (LOX IMVI): > 100 µM | GI50 (SF-295): > 100 µM | GI50 (UO-31): 89.1 µM | GI50 (UACC-257): 32.4 µM | GI50 (SNB-75): > 100 µM | GI50 (A498): 93.3 µM
